Assay type in all cases: functional
In one assay the test system is A549. Kind of assay: Inhibitor activity against A549 (Human lung carcinoma)cell line with varying concentration of the drug for 72 hrs. The conditions noted are these: A549, 72 h. The essentials: (§1)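 Cells exposed 72 h to a range of drug concentrations; drug stocks prepared in ethanol. Growth read by in situ fixation and sulforhodamine B protein staining. GI50 is the concentration giving 50% growth inhibition. Each experiment's value comes from three wells on each of two separate plates (six wells); reported as mean ± SD over n experiments.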

In a further assay the test system is HT-29. Briefly: Inhibitor activity against HT-29 (Human colon carcinoma)cell line with varying concentration of the drug for 72 hrs. Particulars: HT-29, 72 h. The essentials: as §1
Assay [1] relates to L1210. Kind of assay: Inhibitor activity against L1210 (murine leukemia )cell line with varying concentration of the drug for 72 hrs. The conditions noted are these: Mus musculus, L1210, 72 h. The essentials: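 Murine L1210 leukemia cells grown in RPMI 1640 with 10% FBS. Exposed 72 h to a range of drug concentrations; drug stocks in ethanol. Growth read by in situ fixation and sulforhodamine B staining. GI50 is the concentration giving 50% growth inhibition. Each value comes from six wells over two plates; reported as mean ± SD.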

Assay [2] concerns L1210. Kind of assay: Inhibitor activity against L1210/vmdr (transfected with a plasmid containing mdr1) cell line with varying concentration of the drug for 72 hrs. The conditions noted are these: Mus musculus, L1210, 72 h. The essentials:
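L1210 leukemia transfected with human mdr1 (pHaMDR1/A), grown in RPMI 1640 with 10% FBS plus 0.06 µg/mL colchicine; colchicine removed one week before assay. Exposed 72 h to a range of drug concentrations (ethanol stocks). Sulforhodamine B staining after in situ fixation. GI50 is the concentration giving 50% growth inhibition, from six wells over two plates.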

Assay [3] deals with MCF7. Kind of assay: Inhibitor activity against MCF-7(Human breast carcinoma)cell line with varying concentration of the drug for 72 hrs. Particulars: MCF7, 72 h. The procedure, abridged: as §1
For assay [4], the system named is MCF7. Kind of assay: Inhibitor activity against MCF-7/Adr (Human colon carcinoma)cell line with varying concentration of the drug for 72 hrs. Particulars: MCF7, 72 h, in the assay text read “Human breast carcinoma” for “Human colon carcinoma”. The procedure, abridged:
as §1

Assay [5] has as its system Lewis lung carcinoma cell line. Briefly: Inhibitor activity against Lewis lung (murine lung carcinoma)cell line with varying concentration of the drug for 72 hrs. Particulars: Mus musculus. The procedure, abridged:
as §1

Assay [6] concerns P388. Briefly: Inhibitor activity against P388 (murine leukemia )cell line with varying concentration of the drug for 72 hrs. The conditions noted are these: Mus musculus, P388, 72 h. The procedure, abridged:
as §1

Assay [7] relates to P388. Briefly: Inhibitor activity against P388/Adr (murine leukemia )cell line with varying concentration of the drug for 72 hrs. The conditions noted are these: Mus musculus, P388, 72 h. The procedure, abridged:
as §1

On to `CCCCCCCCCCCCCCCCOC[C@H](CO[C@H]1O[C@@H](CO)[C@@H](O)[C@H](O)[C@H]1OC)OC`, for which the GI50 is 15.6 µM in the assay with A549; 20 µM in the assay with HT-29; 15.5 µM in the assay with L1210 [1]; 16.5 µM in the assay on L1210 [2]; 18.2 µM in the assay on MCF7 [3]; 18.6 µM in the assay on MCF7 [4].
Regarding `CCCCCCCCCCCCCCCCOC[C@H](CO[C@@H]1C[C@@H](O)[C@H](O)[C@H](CO)O1)OC`, the concentration for 50% growth inhibition (GI50) was 19.7 µM with A549; 29.6 µM in the assay with HT-29; 18.8 µM in the assay with L1210 [1]; 26.9 µM in the assay with L1210 [2]; 24.4 µM with MCF7 [3]; 24.4 µM in the assay with MCF7 [4].
In the case of `CCCCCCCCCCCCCCCCOC[C@H](CO[C@@H]1O[C@@H](CO)[C@@H](O)[C@H](O)[C@@H]1OC)OC`, the GI50 was 18.3 µM with A549; 23.1 µM with MCF7 [3]; 21.8 µM in the assay on MCF7 [4]; 26 µM in [5]; 18.1 µM in the assay on P388 [6]; 29.3 µM with P388 [7].
On to `CCCCCCCCCCCCCCCCOC[C@H](CO[C@H]1C[C@@H](O)[C@H](O)[C@H](CO)O1)OC`, for which the GI50 with A549 worked out at 9.9 µM; with HT-29, 7.59 µM; in the assay with L1210 [1], 7.02 µM; with L1210 [2] it was 7.09 µM; with MCF7 [3] it was 6.93 µM; with MCF7 [4] it was 12.8 µM. Further, the GI50 was determined as 11.1 µM in [5], 12.7 µM in the assay with P388 [6] and 10.2 µM in the assay on P388 [7].
For `CCCCCCCCCCCCCCCCOC[C@H](CO[C@@H]1O[C@@H](CO)[C@@H](O)[C@H](O)[C@@H]1O)OC`, the GI50 in the assay with A549 was determined as 18.1 µM; in the assay on HT-29, 23.2 µM; with L1210 [1], 16.2 µM; in the assay with L1210 [2], 18.9 µM; with MCF7 [3] it was 21.7 µM; in the assay on MCF7 [4], 23.3 µM.
For the compound `CCCCCCCCCCCCCCCCCCOC[C@H](COP(=O)([O-])OCC[N+](C)(C)C)OC` [(R)-EDELFOSINE], the GI50 in the assay with A549 amounted to 5.05 µM; in the assay on HT-29, 2.2 µM; in the assay on L1210 [1] it was 3.32 µM; in the assay with L1210 [2] it was 11 µM; in the assay on MCF7 [3], 9.66 µM; with MCF7 [4], 30.4 µM. For the same compound, the GI50 in assay [5] is 30.2 µM; with P388 [6], 4.33 µM; with P388 [7], 6.39 µM.

In general, GI50 refers to the concentration that inhibits growth by half.

Source of the values: ChEMBL document CHEMBL1129274, “Synthesis and growth inhibitory properties of glycosides of 1-O-hexadecyl-2-O-methyl-sn-glycerol, analogs of the antitumor ether lipid ET-18-OCH3 (edelfosine)” (1996).
